# The source made the active and inactive calls. The calls are words filed in the database; no cut-off is given here.
# Key:
# Nucleic Acid [1] = assay: Binding affinity to calf thymus DNA assessed as reduction in electrophoretic DNA mobility at 20 uM after 1 to 5 hrs irradiation by agarose gel electrophoresis; format: nucleic-acid assay; details: Bos taurus
# Procedure, shortened: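 Calf thymus double-stranded DNA (1.3 × 10^-4 M, in base pairs) mixed with 20 μM sensitizer in TE buffer (10 mM Tris-HCl, 1 mM EDTA, pH 7.6). Irradiated with visible light (90 mW/cm²) at room temperature for 1, 2, 3, 4 or 5 h. Samples then run on 1% agarose gels in TBE buffer (pH 8) at 2.9 V/cm for 2 h. Controls: DNA alone, DNA with sensitizer in dark, irradiated DNA.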
# Nucleic Acid [2] = assay: Binding affinity to calf thymus DNA by spectrophotometric analysis; format: nucleic-acid assay; details: Bos taurus
# Procedure, shortened: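 Absorbance titration: concentrated calf thymus DNA stock was added to ~2 µM porphyrin in PBS. Apparent KDNA was calculated from the Soret-maximum absorbance change, assuming 1:1 stoichiometry and DNA in large excess, via a double-reciprocal fit (1/ΔA vs 1/[DNA]). Three separate experiments, mean ± SD.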
# Candida albicans [3] = assay: Antifungal activity against 10^6 CFU/mL Candida albicans PC31 assessed as cell survival at 5 uM preincubated for 30 mins in dark followed by irradiation measured after 30 mins; format: functional
# Candida albicans [4] = assay: Antifungal activity against 10^7 CFU/mL Candida albicans PC31 assessed as cell survival at 5 uM preincubated for 30 mins in dark followed by irradiation measured after 30 mins; format: functional
# Procedure, shortened: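 C. albicans PC31 grown overnight in Sabouraud broth at 37 °C to stationary phase, then resuspended in 10 mM PBS pH 7.0 at ~10^7 CFU/mL. Incubated with 5 µM porphyrin for 30 min in the dark at 37 °C. Irradiated 30 min with visible light from a 150 W lamp, water-filtered (fluence 162 J/cm²). CFU counted on Sabouraud agar after ~48 h at 37 °C, plated in triplicate. Three separate experiments, mean ± SD.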
# Candida albicans [5] = assay: Antifungal activity against 10^7 CFU/mL Candida albicans PC31 preincubated for 30 mins in dark followed by irradiation measured after 30 mins; format: functional, organism-based; details: PC31, light or radiation study
# Procedure, shortened: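 IC50 was derived from PBS suspensions of PC31 (~10^7 CFU/mL) treated with 0.1–10 µM porphyrin for 30 min in the dark at 37 °C. Cells were then irradiated for 30 min with water-filtered visible light from a 150 W lamp. Survival was counted as CFU on Sabouraud agar after ~48 h at 37 °C.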
# Candida albicans [6] = assay: Photocytotoxicity against Candida albicans PC31 assessed as release of intracellular DNA and protein at 5 uM preincubated for 30 mins in dark followed by irradiation measured after 30 mins by UV-vis spectroscopic analysis; format: functional, organism-based
# Procedure, shortened: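 PC31 cells (~10^7 CFU/mL in 2 mL PBS) were incubated with 5 µM porphyrin for 30 min in the dark, then irradiated 30 min with visible light (162 J/cm²). After centrifugation at 13,000 rpm for 5 min, supernatants were scanned by UV–visible spectroscopy, with absorbance at 260 nm taken as the release read-out. Freeze–thaw lysis in liquid nitrogen gave the positive control.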
# Nucleic Acid [7] = assay: Binding affinity to Candida albicans PC31 DNA assessed as genomic DNA cleavage at 5 uM preincubated for 30 mins in dark followed by irradiation measured after 30 mins by agarose gel electrophoresis; format: nucleic-acid assay
# Procedure, shortened: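 PC31 cells (~10^7 CFU/mL in PBS) received 5 µM sensitizer for 30 min at 37 °C in the dark, then 30 min visible light (162 J/cm²). Genomic DNA was extracted with a commercial kit immediately after irradiation. It was run on 1% agarose in TBE (pH 8) at 2.9 V/cm for 2 h beside an irradiated control.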
# Candida albicans [8] = assay: Photocytotoxicity against Candida albicans PC31 assessed as change in cell morphology at 5 to 10 uM preincubated for 30 mins in dark followed by irradiation measured after 30 mins by transmission electron microscopy; format: functional, organism-based
# Procedure, shortened: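 PC31 suspensions (~10^7 CFU/mL) were given 5 or 10 µM sensitizer for 30 min in the dark at 37 °C, then irradiated 30 min with visible light (162 J/cm²). Cells were fixed in 4% formaldehyde/2% glutaraldehyde in 0.1 M cacodylate for 2 h, then post-fixed in 1% OsO4. They were acetone-dehydrated, Araldite-embedded, cut at 80–100 nm, stained with uranyl acetate and lead citrate, and imaged by TEM.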
# Nucleic Acid [9] = assay: Binding affinity to calf thymus DNA assessed as DNA cleavage at 20 uM after 1 hr irradiation by agarose gel electrophoresis; format: nucleic-acid assay; details: Bos taurus
# Procedure, shortened: (§1)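 Calf thymus DNA (1.3 × 10^-4 M, base pairs) was mixed with 20 µM sensitizer in TE buffer (10 mM Tris-HCl, 1 mM EDTA, pH 7.6). Mixtures were irradiated in open tubes with visible light (90 mW/cm²) at room temperature for 1–5 h; dark controls were included. Samples were run on 1% agarose in TBE at 2.9 V/cm for 2 h.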
# Nucleic Acid [10] = assay: Binding affinity to calf thymus DNA assessed as DNA cleavage at 20 uM after 2 hrs irradiation by agarose gel electrophoresis; format: nucleic-acid assay; details: Bos taurus; procedure, shortened: as §1
# Nucleic Acid [11] = assay: Binding affinity to calf thymus DNA assessed as DNA cleavage at 20 uM by agarose gel electrophoresis in absence of irradiation; format: nucleic-acid assay; details: Bos taurus; procedure, shortened: as §1
# Nucleic Acid [12] = assay: Binding affinity to calf thymus DNA assessed as DNA cleavage at 20 uM after 5 hrs irradiation by agarose gel electrophoresis; format: nucleic-acid assay; details: Bos taurus; procedure, shortened: as §1
Kapp (Nucleic Acid [2]),IC50 (Candida albicans [5]),Activity (Nucleic Acid [7]),Activity (Nucleic Acid [9]),Activity (Nucleic Acid [10]),Activity (Nucleic Acid [11]),Activity (Nucleic Acid [12]),SMILES,Activity (Nucleic Acid [1]),log10CFU/ml (Candida albicans [3]),log10CFU/ml (Candida albicans [4]),Activity (Candida albicans [6]),Activity (Candida albicans [8])
7.5 ×10⁵ /M,230 nM,inactive,59.3%,> 90%,,,C[N+](C)(C)c1ccc(-c2c3nc(c(-c4ccc([N+](C)(C)C)cc4)c4ccc([nH]4)c(-c4ccc([N+](C)(C)C)cc4)c4nc(c(-c5ccc([N+](C)(C)C)cc5)c5ccc2[nH]5)C=C4)C=C3)cc1,,5,3.5,inactive,Active
6.7 ×10⁵ /M,160 nM,inactive,19.7%,,inactive,50%,C[N+](C)(C)c1ccc(-c2c3nc(c(-c4ccc([N+](C)(C)C)cc4)c4ccc([nH]4)c(-c4ccc([N+](C)(C)C)cc4)c4nc(c(-c5ccc(C(F)(F)F)cc5)c5ccc2[nH]5)C=C4)C=C3)cc1,,5,3.5,inactive,Active

SMILES,Kapp (Nucleic Acid [2]),IC50 (Candida albicans [5]),Activity (Nucleic Acid [7]),Activity (Nucleic Acid [9]),Activity (Nucleic Acid [10]),Activity (Nucleic Acid [11]),Activity (Nucleic Acid [12]),Activity (Nucleic Acid [1]),log10CFU/ml (Candida albicans [3]),log10CFU/ml (Candida albicans [4]),Activity (Candida albicans [6]),Activity (Candida albicans [8])
C[n+]1ccc(-c2c3nc(c(-c4cc[n+](C)cc4)c4ccc([nH]4)c(-c4cc[n+](C)cc4)c4ccc([nH]4)c(-c4cc[n+](C)cc4)c4nc2C=C4)C=C3)cc1 [TMPYP4],4.4 ×10⁵ /M,410 nM,inactive,,,,,Active,5,3.5,inactive,Active

# Source: ChEMBL document CHEMBL2169771, “Mechanistic aspects of the photodynamic inactivation of Candida albicans induced by cationic porphyrin derivatives” (Eur J Med Chem, 2012)
